Test results reported in ChEMBL document CHEMBL4834396, “Molecular Recognition and Imaging of Human Telomeric G-Quadruplex DNA in Live Cells: A Systematic Advancement of Thiazole Orange Scaffold To Enhance Binding Specificity and Inhibition of Gene Expression” (J Med Chem, 2021).
Activity calls are given as the source filed them. The rule behind the calls is not given here.

Columns and labels:
Quadruplex DNA [1] = experiment: Stabilization of telomeric Htg24 G-quadruplex DNA (unknown origin) assessed as inhibition of DNA amplification at 20 uM by PCR analysis; format: nucleic-acid assay
In short: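 Taq polymerase stop assay: Htg24 or its non-G4 mutant template (5 μM) with 2 μM of each oligomer, […] and ligand at 0–20 μM. Cycling was 94 °C for 5 min, then 30 cycles of 94/56/72 °C at 30 s each. Products were resolved on 15% PAGE and stained with SYBR Gold.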

DNA = experiment: Binding affinity to ds26 DNA (unknown origin) assessed as equilibrium binding constant at 5 uM at 25 degreeC by […]; format: nucleic-acid assay
In short: (§1)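 Fluorescence titration: ligand 5 μM in 10 mM Tris-HCl pH 7.4 with 60 mM KCl, nucleic acid added until saturation, 25 °C. Keq from nonlinear fit of F/F0 to an independent-site model.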

rRNA = experiment: Binding affinity to rRNA (unknown origin) assessed as equilibrium binding constant at 5 uM at 25 degreeC […]; format: nucleic-acid assay; in short: as §1
Quadruplex DNA [2] = experiment: Binding affinity to c-myc promoter G-quadruplex DNA Pu22 (unknown origin) assessed as equilibrium binding constant at 5 uM at 25 degreeC by […]; format: nucleic-acid assay; in short: as §1
Quadruplex DNA [3] = experiment: Binding affinity to telomeric Telo21 G-quadruplex DNA (unknown origin) assessed as equilibrium binding constant at 5 uM at 25 degreeC by […]; format: nucleic-acid assay
In short: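 Fluorescence titration: ligand at 5 μM in 10 mM Tris-HCl, pH 7.4, with 60 mM KCl, 25 °C. DNA was added slowly until saturation. Keq was obtained by nonlinear fitting of F/F0 to an independent-site model.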

Quadruplex DNA [4] = experiment: Binding affinity to telomeric Htg24 G-quadruplex DNA (unknown origin) assessed as equilibrium binding constant at 5 uM at 25 degreeC by […]; format: nucleic-acid assay; in short: as §1
HeLa [5] = experiment: Downregulation of hTERT mRNA expression in human HeLa cells at 5 to 20 uM by qRT-PCR analysis; format: functional, cell-based; conditions: dose 5-20 µM
In short: (§2)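 HeLa cells were treated with graded compound concentrations, then incubated 36 h. RNA was extracted with Trizol/chloroform, reverse transcribed and quantified by qRT-PCR. GAPDH served as internal control, with relative expression by the ΔΔCt method; three independent experiments, mean ± SD.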

HeLa [6] = experiment: Downregulation of hTERC mRNA expression in human HeLa cells at 5 to 20 uM by qRT-PCR analysis; format: functional, cell-based; conditions: dose 5-20 µM; in short: as §2
PC-3 = experiment: Antiproliferative activity against human PC-3 cells assessed as reduction in cell viability […] by MTT assay; format: functional, cell-based
HepG2 = experiment: Antiproliferative activity against human HepG2 cells assessed as reduction in cell viability […] by MTT assay; format: functional, cell-based
MCF7 = experiment: Antiproliferative activity against human MCF7 cells assessed as reduction in cell viability […] by MTT assay; format: functional, cell-based
U-87 MG = experiment: Antiproliferative activity against human U87 cells assessed as reduction in cell viability […] by MTT assay; format: functional, cell-based, U-87MG ATCC
HeLa [7] = experiment: Antiproliferative activity against human HeLa cells assessed as reduction in cell viability […] by MTT assay; format: functional, cell-based
16HBE14o- = experiment: Cytotoxicity against human 16HBE14o- cells assessed as cell viability incubated for 48 hrs by MTT assay; format: cell-based; conditions: 36 h, in the assay text read “36 hrs” for “48 hrs”
In short: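 Cells were plated and grown 48 h at 37 °C, 5% CO2, in DMEM with 10% FBS. They were then given graded ligand concentrations for 36 h and treated with MTT (5 mg/ml) for 4 h in the dark. Formazan was dissolved in DMSO and absorbance read at 577 nm. IC50 was taken from a sigmoidal dose–response fit; three independent experiments.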

[8] = Water solubility of compound at 25 degreeC; format: physicochemical
In short: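 Solubility in water measured at 25 °C.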

Quadruplex DNA [9] = experiment: Binding affinity to telomeric Htg24 G-quadruplex DNA (unknown origin) assessed as fluorescence quantum yield by fluorescence spectrophotometric method; format: nucleic-acid assay
In short: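 Fluorescence quantum yield determined against fluorescein (Φ = 0.95) in 1% NaOH ethanol. Five increasing ligand concentrations added to fixed DNA, with absorbance and emission recorded for each.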

Quadruplex DNA [10] = experiment: Binding affinity to telomeric Htg24 G-quadruplex DNA (unknown origin) assessed as emission wavelength at 480 to 483 nm at pH 7.4 by spectrophotometric method; format: nucleic-acid assay
Quadruplex DNA [11] = experiment: Binding affinity to telomeric Htg24 G-quadruplex DNA (unknown origin) assessed as stroke shift under at 480 to 483 nm at pH 7.4 by spectrophotometric method
HeLa [12] = experiment: Induction of cellular senescence in human HeLa cells assessed as positive SA-beta-Gal cells at 0.5 to 4 uM incubated for 18 days by inverted fluorescence microscopic analysis; format: functional, cell-based; conditions: dose 0.5-4 µM, time 18.0 day
In short: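 HeLa cells were exposed to compound for 18 days, with drug-containing medium replaced every three days. Cells were then fixed 15 min at room temperature and stained for β-galactosidase at 37 °C overnight. Stained cells were examined under an inverted microscope.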

Quadruplex DNA [13] = experiment: Displacement of 2-((E)-4-(Dimethylamino)styryl)-1-methyl-4-((Z)-(3-(3-morpholinopropyl)benzo[d]thiazol-2(3H)-ylidene)methyl)quinolin-1-ium iodide from telomeric Htg24 G4 quadruplex DNA in human U87 cells assessed as decrease in fluorescence intensity at 5 to 20 uM by competition binding assay; format: cell-based; conditions: dose 5-20 µM
In short: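 Live U87 cells were stained with probe at 5 μM plus DAPI and co-treated with BRACO19 at 5, 10, 15 or 20 μM. Confocal imaging used excitation at 488 or 571 nm for the probe and 402 nm for DAPI. Nuclear spot intensity was compared across concentrations.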

SMILES	Activity (Quadruplex DNA [1])	Kb (DNA)	Kb (rRNA)	Kb (Quadruplex DNA [2])	Kb (Quadruplex DNA [3])	Kb (Quadruplex DNA [4])	solubility [8]	Activity (HeLa [5])	Activity (HeLa [6])	further results
CSc1ccc(/C=C/c2cc(/C=C3\Sc4ccccc4N3CCCN3CCOCC3)c3ccccc3[n+]2C)cc1.[I-]	inactive	657000 M⁻¹	764000 M⁻¹	486000 M⁻¹	301000 M⁻¹	325000 M⁻¹	87.3 µM	inactive	inactive	IC50 (PC-3): 91.1 µM; IC50 (HepG2): 96.5 µM; IC50 (MCF7): 105 µM; IC50 (U-87 MG): 96.8 µM; IC50 (HeLa [7]): 90.3 µM; IC50 (16HBE14o-): 58 µM
C[n+]1c(/C=C/c2ccc(N(c3ccccc3)c3ccccc3)cc2)cc(/C=C2\Sc3ccccc3N2CCCN2CCOCC2)c2ccccc21.[I-]	–	272000 M⁻¹	–	645000 M⁻¹	523000 M⁻¹	490000 M⁻¹	70.7 µM	–	–	–
CSc1ccc(/C=C/c2cc(/C=C3\Sc4ccccc4N3CCCN3CCC(C)CC3)c3ccccc3[n+]2C)cc1.[I-]	–	755000 M⁻¹	787000 M⁻¹	766000 M⁻¹	650000 M⁻¹	689000 M⁻¹	98.4 µM	–	–	–
CC1CCN(CCCN2/C(=C/c3cc(/C=C/c4ccc(O)cc4)[n+](C)c4ccccc34)Sc3ccccc32)CC1.[I-]	–	–	–	550000 M⁻¹	–	–	147 µM	–	–	–
C[n+]1c(/C=C/c2ccc(O)cc2)cc(/C=C2\Sc3ccccc3N2CCCN2CCOCC2)c2ccccc21.[I-]	–	–	–	–	965000 M⁻¹	–	167 µM	–	–	–
CC1CCN(CCCN2/C(=C/c3cc(/C=C/c4ccc(N(c5ccccc5)c5ccccc5)cc4)[n+](C)c4ccccc34)Sc3ccccc32)CC1.[I-]	–	154000 M⁻¹	–	907000 M⁻¹	785000 M⁻¹	722000 M⁻¹	77.2 µM	–	–	–

Continued, in another order:

Activity (Quadruplex DNA [1])	Kb (DNA)	Kb (rRNA)	Kb (Quadruplex DNA [2])	Kb (Quadruplex DNA [3])	Kb (Quadruplex DNA [4])	solubility [8]	SMILES	Activity (HeLa [5])	Activity (HeLa [6])	further results
Active	–	840000 M⁻¹	–	–	–	105 µM	CC1CCN(CCCN2/C(=C/c3cc(/C=C/c4ccc(N(C)C)cc4)[n+](C)c4ccccc34)Sc3ccccc32)CC1.[I-]	Active	Active	Activity (Quadruplex DNA [9]): 0.317; Activity (Quadruplex DNA [10]): 648 nm; IC50 (PC-3): 14.6 µM; IC50 (HepG2): 11 µM; IC50 (MCF7): 12.6 µM; IC50 (U-87 MG): 14.7 µM; IC50 (HeLa [7]): 21.2 µM; IC50 (16HBE14o-): 34.8 µM; Activity (Quadruplex DNA [11]): 165 nm
–	–	786000 M⁻¹	983000 M⁻¹	957000 M⁻¹	902000 M⁻¹	82.7 µM	CC1CCN(CCCN2/C(=C/c3cc(/C=C/c4ccc(C#N)cc4)[n+](C)c4ccccc34)Sc3ccccc32)CC1.[I-]	–	–	–
Active	–	–	–	–	–	–	CN(C)c1ccc(Nc2c3ccc(NC(=O)CCN4CCCC4)cc3nc3cc(NC(=O)CCN4CCCC4)ccc23)cc1	Active	Active	Activity (HeLa [12]): Active; Activity (Quadruplex DNA [13]): Active
–	379000 M⁻¹	501000 M⁻¹	443000 M⁻¹	722000 M⁻¹	505000 M⁻¹	83 µM	C[n+]1c(/C=C/c2ccc(C#N)cc2)cc(/C=C2\Sc3ccccc3N2CCCN2CCOCC2)c2ccccc21.[I-]	–	–	–
